# Reference: ChEMBL document CHEMBL1126752, “Synthesis and biological activity of cis-(3aR)-(-)-2,3,3a,4,5,9b-hexahydro- 3-propyl-1H-benz[e]indole-9-carboxamide: a potent and selective 5-HT1A receptor agonist with good oral availability” (J Med Chem, 1993)
# Activity calls are given as the source filed them. The rule behind the calls is not given here.
# Experiments:
# Rattus norvegicus [1] = test: 5-HTP accumulation in hemispheres of reserpinized rats following peroral administration; assay type: functional; conditions: po
# Rattus norvegicus [2] = test: DOPA accumulation in hemispheres of reserpinized rats following subcutaneous administration at highest dose tested (50 umol/kg); Inactive; assay type: functional, organism-based
# Rattus norvegicus [3] = test: 5-HTP accumulation in corpus striatum of reserpinized rats following subcutaneous administration; assay type: functional; conditions: sc
# Rattus norvegicus [4] = test: 5-HTP accumulation in corpus striatum of reserpinized rats following peroral administration; assay type: functional; conditions: po
# Mus musculus [5] = test: Effect on hypothermia in mice following peroral administration; conditions: po
# Rattus norvegicus [6] = test: 5-HTP accumulation in limbic system of reserpinized rats following peroral administration; assay type: functional; conditions: po
# Rattus norvegicus [7] = organism: Rattus norvegicus; test: Compound was tested for gross behavioral response in rats; full-blown 5-HT syndrome; assay type: functional, organism-based
# Rattus norvegicus [8] = test: In vivo motor activity at 50 umol/kg (po) in male rats expressed as accumulated counts/30 min (p < 0.001); assay type: functional
# Rattus norvegicus [9] = organism: Rattus norvegicus; test: Inhibition of 5-HT1A cell firing in rats; assay type: functional
# In short: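 Male Sprague-Dawley rats (280-330 g) under chloral hydrate anesthesia (400 mg/kg ip), drug given iv via femoral vein in distilled water. Dorsal raphe serotonergic neurons recorded extracellularly and confirmed histologically by dye deposit. Firing rate followed by integrated ratemeter.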
# Rattus norvegicus [10] = test: DOPA accumulation in limbic system of reserpinized rats following peroral administration at highest dose tested (50 umol/kg); Partially active; assay type: functional, organism-based
# Rattus norvegicus [11] = test: DOPA accumulation in corpus striatum of reserpinized rats following peroral administration at highest dose tested (50 umol/kg); Inactive; assay type: functional, organism-based
# Mus musculus [12] = test: Swimming activity of the treated mice/control mice at 6.6 umol/kg, sc; assay type: functional
# Rattus norvegicus [13] = test: DOPA accumulation in hemispheres of reserpinized rats following peroral administration at highest dose tested (50 umol/kg); Inactive; assay type: functional, organism-based
# Felis catus [14] = test: Maximum decrease in blood pressure observed following 1 mg/kg dose in anesthetized cat; assay type: functional; set-up: unit not given here
# In short: (§1)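 Adult cats (2.5-4.0 kg) anesthetized with ketamine 11 mg/kg im then chloralose 80 mg/kg iv. Animals paralyzed with gallamine, ventilated, and kept at 37-38 °C. Blood pressure recorded via femoral artery. Sympathetic activity quantified by cumulative integration. Increasing doses given iv cumulatively at 20-min intervals.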
# Rattus norvegicus [15] = test: In vivo motor activity at 5 umol/kg (sc) in male rats expressed as accumulated counts/30 min (p < 0.001); assay type: functional
# Rattus norvegicus [16] = test: 5-HTP accumulation in limbic system of reserpinized rats following subcutaneous administration; assay type: functional; conditions: sc
# Felis catus [17] = test: Maximum decrease in sympathetic nerve discharge in anesthetized cat.; assay type: functional; in short: as §1
# Rattus norvegicus [18] = test: DOPA accumulation in limbic system of reserpinized rats following subcutaneous administration at highest dose tested (50 umol/kg); Inactive; assay type: functional, organism-based
# Rattus norvegicus [19] = test: DOPA accumulation in corpus striatum of reserpinized rats following subcutaneous administration at highest dose tested (50 umol/kg); Inactive; assay type: functional, organism-based
# Felis catus [20] = test: Inhibition of sympathetic nerve discharge (SND) in anesthetized cat; assay type: functional; in short: as §1
# Mus musculus [21] = test: Swimming activity of the treated mice/control mice at 39 umol/kg, sc (p < 0.01); assay type: functional
# [22] = biological target: T1, 5-hydroxytryptamine receptor 1A (Homo sapiens, UniProt P08908); test: Binding affinity against [3H]8-OH-DPAT-labeled 5-hydroxytryptamine 1A receptor sites in cloned CHO cells; assay type: cell-based
# T1 sequence (P08908 whole entry): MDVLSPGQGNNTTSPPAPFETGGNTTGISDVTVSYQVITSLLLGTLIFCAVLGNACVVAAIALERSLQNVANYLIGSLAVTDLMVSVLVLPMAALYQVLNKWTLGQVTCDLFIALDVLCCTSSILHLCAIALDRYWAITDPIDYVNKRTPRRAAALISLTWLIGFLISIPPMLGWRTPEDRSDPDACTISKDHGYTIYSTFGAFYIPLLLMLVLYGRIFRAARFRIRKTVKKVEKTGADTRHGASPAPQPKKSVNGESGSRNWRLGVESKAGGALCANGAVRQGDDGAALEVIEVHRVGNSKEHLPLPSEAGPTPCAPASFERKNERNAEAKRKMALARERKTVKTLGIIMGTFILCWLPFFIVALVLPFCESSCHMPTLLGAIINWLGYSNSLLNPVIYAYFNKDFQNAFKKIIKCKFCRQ
# In short: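 Competition binding against [3H]-8-OH-DPAT (85 Ci/mmol, 1.2 nM) using 11 dilutions of test compound. Receptor was cloned mammalian 5-HT1A expressed in CHO-K1 cells. IC50 from a one-site nonlinear least-squares fit, converted to Ki by Cheng-Prusoff. Ki reported ±SEM.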
# Rattus norvegicus [23] = test: 5-HTP accumulation in hemispheres of reserpinized rats following subcutaneous administration; assay type: functional; conditions: sc
# Mus musculus [24] = test: Effect on hypothermia in mice following subcutaneous administration; conditions: sc
# Felis catus [25] = test: Percent arterial blood pressure at sympathetic nerve discharge in anesthetized cat; assay type: functional; in short: as §1
structure (smiles),measurement,setting,value
"O=C(NCCN1CCN(c2cccc3c2OCC(CO)O3)CC1)c1ccc(F)cc1 (single isomer, unassigned; (+))",ED50,Rattus norvegicus [1],0.36 µmol/kg
same,ED50,Rattus norvegicus [2],inactive
same,ED50,Rattus norvegicus [3],0.55 µmol/kg
same,ED50,Rattus norvegicus [4],0.27 µmol/kg
same,ED50,Mus musculus [5],1.6 µmol/kg
same,ED50,Rattus norvegicus [6],0.36 µmol/kg
same,Response,Rattus norvegicus [7],Active
same,Accumulated counts/30 min,Rattus norvegicus [8],135
same,ED50,Rattus norvegicus [9],0.16 µmol/kg
same,ED50,Rattus norvegicus [10],Weak activity
same,ED50,Rattus norvegicus [11],inactive
same,Swimming activity,Mus musculus [12],0.6
same,ED50,Rattus norvegicus [13],inactive
same,Max decrease,Felis catus [14],55
same,Accumulated counts/30 min,Rattus norvegicus [15],84
same,ED50,Rattus norvegicus [16],0.63 µmol/kg
same,Max decrease,Felis catus [17],2
same,ED50,Rattus norvegicus [18],inactive
same,ED50,Rattus norvegicus [19],inactive
same,ED50,Felis catus [20],0.14 µmol/kg
same,Swimming activity,Mus musculus [21],3.3
same,Ki,[22],2.9 nM
same,ED50,Rattus norvegicus [23],0.63 µmol/kg
same,ED50,Mus musculus [24],0.16 µmol/kg
same,BP,Felis catus [25],79%
